# From PubChem
# ANO1 activ: activates or potentiates the mouse TMEM16A chloride channel | HEK293 TMEM16A/YFP-H148Q/I152L, iodide quench fluorescence; stronger effect = lower value | B-score at 10 µM | 340,000 compounds, 0.3% hits | AID 623877;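 active = fluorescence-ratio B-score plate-corrected deviation score at least 3 library SD below zero, with starting fluorescence score within 5 deviations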;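 also: channel opened by trigger with iodide after compound preincubation; score built on the fluorescence ratio of max minus min over baseline; more negative score means more quench and so TMEM16A activation or potentiation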
# Lipid droplet: modulators of hepatic lipid droplet formation; inhibition, % at 6.5 µM; AID 1656; 240,000 compounds, 0.4% hits; AML12 mouse hepatocytes, oleate lipid droplets, BODIPY imaging;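 active = lipid droplet intensity inhibited by at least 50%, with more than 500 cells counted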
#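 Assay system: AML12 mouse liver cells | Compound: 6.5 µM single-point dosing | Schedule: Overnight exposure | Technique: Fluorescence imaging, 20x objective, two fields per well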
# UPR CHOP act: activators of apoptotic arm of unfolded protein response (CHOP) | CHO-CHOP luciferase reporter, UPR activation, luminescence; percent of tunicamycin response over DMSO baseline | activation, % at 10 µM | 330,000 compounds, 0.34% hits;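 active = at 10 µM dose, activation of 40% or more, normalized to positive control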
#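 Test system: CHO CHOP reporter cells. Input: 500 CHO-CHOP cells per well. Medium: F12 with 10% FBS. Technique: luciferase luminescence. Measure: percent activation relative to tunicamycin control. Dosing: 10 µM compound, 0.5% DMSO. Timing: 16-18 h cell attachment, then 6 h compound exposure, 37 °C.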
# UPR XBP1 act: adaptive UPR (XBP1) activation; CHO-XBP1 luciferase reporter, IRE1-XBP1 UPR activation, luminescence; percent of tunicamycin response, DMSO as zero; activation, % at 20 µM; 330,000 compounds, 0.33% hits;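 active = versus positive control, 20 µM dose yields 30% or more activation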
#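 Material – CHO cell line with stable XBP1 luciferase reporter · Buffer or medium – F12 plus 10% FBS · Compound – single point, 20 µM final compound, 1% DMSO · Schedule – 16-18 h cell attachment at 37 °C, then 6 h compound exposure · Signal – Steady-Glo luminescence read · Benchmarks – high control tunicamycin 10 µg/mL final, low control DMSO vehicle only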
# TMEM16A inh: inhibitors of mouse TMEM16A calcium-activated chloride channel | 310,000 compounds, 1.2% hits | HEK293 TMEM16A/YFP iodide influx fluorescence, ionomycin | normalized B-score (activity score, 25-100; higher = stronger inhibition) at 10 µM | Q8BHY3 | AID 588511;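 active = ratio plate-corrected score three or more library SD toward inhibition, starting fluorescence score within five deviations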;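 also: score derived from kinetic fluorescence span divided by baseline fluorescence per well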
# CHOP inh: blocks CHOP induction under ER stress; CHO-K1 CHOP-promoter luciferase, tunicamycin-induced, 15-18 h; inhibition, % at 10 µM; 220,000 compounds, 3.8% hits; AID 2732;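 active = compounds that reduced the stress-induced luciferase reporter signal by more than about 70% of percent inhibition, limit read from the data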
# Hep lipid conf: hepatic lipid droplet formation inhibition, confirmed | shares compounds with Lipid droplet | AML12 mouse hepatocytes, BODIPY lipid droplet imaging; droplets induced with 100 µM oleic acid | inhibition, % at 5.2 µM | 870 compounds, 65% hits;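 active = inhibition of lipid droplet metric at least 50%, with more than 300 cells in each of four replicates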
# AML12 cytotox: counter-screen for cytotoxicity in AML12 mouse hepatocytes | shares compounds with Lipid droplet | DAPI nuclear morphology cytotoxicity imaging; stronger effect = higher value; cells fed 100 µM oleate overnight | z-score at 5 µM | 870 compounds, 3% hits | AID 463200; in the data active = z-score above about 6.3;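 also: compound exposure lasted overnight at 37 °C before fixation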
# AML12 tox ATP: AML12 hepatocyte cytotoxicity, confirmed; shares compounds with Lipid droplet; AML12 mouse hepatocyte viability, ATP luminescence; cells loaded with 100 µM oleic acid; cytotoxicity, % at 50 µM; 530 tested, under 10 active;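 active = cytotoxicity above 50% in each of four replicates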;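 also: compound exposure lasted overnight at 37 °C before the ATP read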
# Numbers stand for hits; - = inactive; . = not tested or not shown. The list is not random: actives were taken first. Their share in the collection is about 4.2%.
SMILES,ANO1 activ,Lipid droplet,UPR CHOP act,UPR XBP1 act,TMEM16A inh,CHOP inh,Hep lipid conf,AML12 cytotox,AML12 tox ATP
CC1CCCN(C(=O)c2ccc3c(c2NCCO)C(=O)c2ccccc2C3=O)C1 (stereo not given),-,54,-,-,-,-,105,-,-
CCN(CC)c1ccc(NC(=O)CCc2nnc3ccc(N4CCCC4)nn23)c(C)c1,-,72,-,-,-,.,98,-,-
CCC(C)(C)NC(=O)C(c1sccc1C)N(Cc1ccco1)C(=O)c1csnn1 (stereo not given),-,58,-,-,-,.,70,-,-
Cc1cc(C)n(C(=O)CN(C)S(=O)(=O)c2ccc([N+](=O)[O-])cc2)n1,-,-,-,-,-,.,.,.,.
Cc1ccc(C2CC(=O)c3cnc(N4CCN(c5ccccc5)CC4)nc3C2)cc1 (stereo not given),-,.,-,-,-,-,.,.,.
CCCCCNC(=O)Cc1ccc(S(=O)(=O)N2CCOCC2)s1,-,.,-,-,-,.,.,.,.
Cc1cc(C)c2nc3s/c(=C/c4ccccc4)c(=O)n3c2c1,.,-,.,.,.,-,.,.,.
CCOc1ccc(CCNC(=O)C2CCN(S(=O)(=O)N3CCCCC3)CC2)cc1OCC,-,108,-,-,-,-,105,-,.
COc1ccccc1Nc1ccc(NS(=O)(=O)c2ccc(C(C)=O)cc2)cc1,-,99,-,-,-,.,94,-,.
Cc1ccc(-c2cc(-c3ccccc3)no2)c(O)c1,-,-,.,.,-,-,.,.,.
CC(C)C(C)(C#N)NC(=O)CSc1nc2scc(-c3ccc(F)cc3)c2c(=O)n1Cc1ccccc1 (stereo not given),-,105,-,-,-,-,113,-,.
CC/C(=N/Nc1ccccc1Cl)c1cnnc(-c2ccccc2)n1,-,56,-,-,-,-,75,-,-
CCOC(=O)c1cnn(-c2cc(C)c3ccccc3n2)c1N,-,.,-,-,-,-,.,.,.
CCOc1ccc(CCNC(=O)Nc2ccccc2C)cc1OCC,-,104,-,-,-,.,101,-,-
O=C(NCCC1CCCCN1S(=O)(=O)c1ccccc1)C(=O)NCc1ccncc1 (stereo not given),-,.,-,-,-,.,.,.,.
COc1ccc(CN(C)C(=O)CCl)cc1,-,-,.,.,.,-,.,.,.
COc1ccc(NC(=O)COC(=O)/C=C/C(=O)OCC(=O)Nc2ccc(OC)c(Cl)c2)cc1Cl,-,63,-,-,-,-,-,-,.
O=C(N/N=C/c1coc2ccccc2c1=O)c1cn(-c2ccccc2)nc1-c1ccc(F)cc1,-,-,-,-,-,-,.,.,.
Oc1c(N=Nc2ccc(F)cc2)ccc2ccccc12,-,71.1,-,-,-,.,96.1,-,64.2
CCOc1ccc(Nc2cc(=O)oc3ccccc23)cc1,-,.,-,-,-,-,.,.,.
COc1ccc(C(=O)OCC(=O)Nc2sccc2C(N)=O)cc1[N+](=O)[O-],-,.,-,-,.,.,.,.,.
Cc1n[nH]c2c([N+](=O)[O-])c(=O)[nH]c(=O)n12,-,.,.,.,.,.,.,.,.
CCN(CC(=O)Nc1c(F)cccc1F)C(=O)CCCc1c[nH]c2ccccc12,-,81.9,-,-,-,.,104.7,-,-
Cc1ccc(Nc2nnc(SCC(=O)Nc3ccc(S(=O)(=O)N4CCOCC4)cc3)s2)cc1,-,-,-,-,-,-,.,.,.
